Laboratory results from PMC3462166 (Journal of the American Chemical Society, 2012).
Values joined by “and” are separate entries in the source; they are usually repeats but may differ in a detail not shown here. Identical values can stand only once.

Key:
[1] = test system: CD22 (Siglec-2) on B cells; conditions: ligand targeting chemotherapeutic loaded liposomes; cited from earlier work
Sn [2] = conditions: natural ligand in a comparable assay; cited from earlier work
murine Sn = murine Sn (Mus musculus, UniProt Q62230); conditions: inhibition of mSn-Fc chimera binding to natural-ligand beads; triplicate, ± SD
murine Sn, sequence (Q62230 20-136 limits assumed): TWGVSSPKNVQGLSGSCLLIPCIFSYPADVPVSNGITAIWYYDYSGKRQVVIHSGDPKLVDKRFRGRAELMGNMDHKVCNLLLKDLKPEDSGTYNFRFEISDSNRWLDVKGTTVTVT
How it was run: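 Magnetic beads coated with Neu5Acα2-3Galβ1-4GlcNAc were bound by murine sialoadhesin-Fc chimera in the presence of serial dilutions of competitor (9-N-acyl sialoside analogs). Displacement of bead-bound chimera was read by flow cytometry, and IC50 was taken as the concentration needed to displace the bound chimera. Titrations were run in triplicate, with SD from three independent measurements.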

Sn [3] = conditions: liposomes decorated with the ligand; cited from earlier work
Sn expressing cells = conditions: liposomes decorated with the ligand; cited from earlier work

## 9-N-biphenylcarbamoyl-Neu5Acα2-6Galβ1-4GlcNAc [6′-^BPCNeu5Ac]
[1]
  survival in murine model of human B cell lymphoma: prolong life

## Neu5Acα2-3Galβ1-4GlcNAc
Sn [2]
  IC50: 1.3 mM

## CC(=O)NC1C(O)OC(CO)C(OC2OC(CO)C(O)C(OC3(C(=O)O)CC(O)C(NC(C)=O)C(C(O)C(O)CNC(=O)c4cc5c(s4)-c4ccccc4OC5)O3)C2O)C1O (stereo not drawn) [Compound 2, 9-N-(4H-thieno[3,2-c]chromene-2-carbamoyl)-Neu5Acα 2-3Galβ1-4GlcNAc]
Murine Sn
  IC50: 0.38 ± 0.04 µM

## CC(=O)NC1C(O)OC(CO)C(OC2OC(CO)C(O)C(OC3(C(=O)O)CC(O)C(NC(C)=O)C(C(O)C(O)CNC(=O)c4ccc(-c5ccccc5)cc4)O3)C2O)C1O (stereo not drawn) [Compound 1, 9-N-biphenylcarbamoyl-Neu5Acα2-3Galβ1-4GlcNAc]
Sn [3]
  selectivity for in vivo targeting: not sufficiently selective
Murine Sn
  IC50: 4.8 µM and 4.82 µM
Sn expressing cells
  targeting of Sn expressing cells in vitro: capable of targeting Sn expressing cells in vitro
